# Experimental data pooled from the literature.
# Target: Myotonin-protein kinase (DMPK, Homo sapiens, UniProt Q09013)
# One construct used (Q09013 1-629): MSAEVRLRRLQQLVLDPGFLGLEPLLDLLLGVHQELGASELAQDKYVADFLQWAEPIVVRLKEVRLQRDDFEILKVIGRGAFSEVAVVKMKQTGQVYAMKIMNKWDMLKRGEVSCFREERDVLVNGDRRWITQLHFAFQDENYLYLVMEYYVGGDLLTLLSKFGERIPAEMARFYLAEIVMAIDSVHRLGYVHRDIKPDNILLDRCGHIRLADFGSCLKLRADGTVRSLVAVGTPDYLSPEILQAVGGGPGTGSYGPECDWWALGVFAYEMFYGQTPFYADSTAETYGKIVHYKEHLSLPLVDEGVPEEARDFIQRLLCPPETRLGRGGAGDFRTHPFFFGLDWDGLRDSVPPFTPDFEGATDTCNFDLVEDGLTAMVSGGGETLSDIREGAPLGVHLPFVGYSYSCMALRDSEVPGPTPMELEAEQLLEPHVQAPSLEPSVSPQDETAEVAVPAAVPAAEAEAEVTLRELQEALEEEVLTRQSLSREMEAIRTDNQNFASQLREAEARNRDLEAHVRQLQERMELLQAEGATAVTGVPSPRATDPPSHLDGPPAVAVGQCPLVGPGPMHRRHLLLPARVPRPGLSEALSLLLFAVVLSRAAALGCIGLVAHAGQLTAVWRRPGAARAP
Compound,read-out,method,concentration,remaining binding [%]
N[C@@H]1CCN(c2nccc(-c3cnn4ncccc34)n2)C1,binding,,1 µM,94
CCN1CCN(Cc2ccc(C(=O)Nc3ccc(C)c(Oc4ccc5c(c4)CC(=O)N5)c3)cc2C(F)(F)F)CC1,binding,competition with immobilised ligand,1 µM,88
O=C(NCCCN1CCOCC1)c1ccc(Nc2nccc(-c3cc4ccccc4s3)n2)cc1,binding,competition with immobilised ligand,1 µM,100
COc1cnc(Nc2cccc(S(N)(=O)=O)c2)nc1N1CCN(c2ccccc2)CC1,binding,competition with immobilised ligand,1 µM,100
CN(CCCC(F)(F)F)c1nccc(-c2cnn3ncccc23)n1,binding,,1 µM,80
COc1cccc(CNC(=O)c2nc3scc(COCc4ccc(C(=O)O)cc4)c3c(=O)[nH]2)c1,cell-free assay,competition with immobilised ligand,1 µM,85.4
CN(C)c1nccc(-c2cnc3ncccn23)n1,binding,,1 µM,82
O=C(NCC1CCOCC1)c1n[nH]cc1NC(=O)c1c(F)cccc1F,binding,competition with immobilised ligand,1 µM,38
O=C(c1ccc(Nc2ncc(Cl)c(-c3cc4ccccc4s3)n2)cc1)N1CCC(N2CCCC2)CC1,binding,competition with immobilised ligand,1 µM,75
c1cncc(-c2cccc(Nc3nccc(NC4CCCCC4)n3)c2)c1,binding,competition with immobilised ligand,10 µM,100
CNCc1ccccc1-c1csc([C@H](C)Nc2nc(C)nc3cc(OC)c(OC)cc23)c1,cell-free assay,competition with immobilised ligand,1 µM,85
Nc1ncc2c(n1)-c1c([nH]c3ccc(C#CC4CC4)cc13)CCCC2,binding,competition with immobilised ligand,1 µM,82
Cn1nc(C(=O)NCc2ccc(C(=O)O)cc2)cc1-c1ccc2[nH]ccc2c1,cell-free assay,competition with immobilised ligand,0.1 µM,76
CN(c1nccc(-c2cnn3ncccc23)n1)C1CC1,binding,,1 µM,100
CCS(=O)(=O)c1cc2cc(C[C@@](O)(CC(C)(C)c3ccc(F)cc3C(N)=O)C(F)(F)F)[nH]c2cn1,cell-free assay,competition with immobilised ligand,1 µM,85
c1cnn2ncc(-c3ccnc(N4CCC45COC5)n3)c2c1,binding,,1 µM,98
CCC(=O)N[C@H]1CC[C@@H](C(=O)N(C)c2ccc(-c3nc4ccccc4o3)cc2)C1,cell-free assay,competition with immobilised ligand,1 µM,100
C[C@H]1CCN(c2nccc(-c3cnn4ncccc34)n2)C1,binding,,1 µM,100
C[C@H](NC(=O)c1cnc2n1[C@](C)(Cc1ccc(C#N)cc1)C(=O)N2c1cc(Cl)c(F)c(Cl)c1)C(=O)NC1(c2ccccn2)CC1,cell-free assay,competition with immobilised ligand,1 µM,67
FC(F)(F)Oc1cccc(-c2cnc3ccc(-c4ccncc4)nn23)c1,cell-free assay,competition with immobilised ligand,5 µM,99
Nc1cnc(N2CCc3cc(S(=O)(=O)Nc4c(F)cc(Cl)cc4F)cc(N4CCCC4=O)c32)nc1,cell-free assay,competition with immobilised ligand,1 µM,100
Cc1cnc(Nc2ccc(C(=O)N3CCC(N4CCCC4)CC3)cc2)nc1-c1cc2ccccc2s1,binding,competition with immobilised ligand,1 µM,100
